Measurements collected from several papers.
Protocols differ between the studies behind these lines.
ALK: ALK tyrosine kinase receptor (ALK, Homo sapiens, UniProt Q9UM73)
ALK L1196M: ALK tyrosine kinase receptor (ALK, Homo sapiens, UniProt Q9UM73, L1196M)
ALK C1156Y: ALK tyrosine kinase receptor (ALK, Homo sapiens, UniProt Q9UM73, C1156Y)

SMILES	target	assay	conditions	quantity	result
CO[C@@H]1[C@H](N(C)C(=O)c2ccccc2)C[C@H]2O[C@]1(C)n1c3ccccc3c3c4c(c5c6ccccc6n2c5c31)C(=O)NC4	ALK	enzyme activity, inhibitor	1 µM	inhibition	54%
N#Cc1ccc(NC(=O)Nc2ccccc2)cc1	ALK	cell-free assay, competition with immobilised ligand	25 µM	remaining binding	76%
C=CC(=O)N1CCC([C@@H]2CCNc3c(C(N)=O)c(-c4ccc(Oc5ccccc5)cc4)nn32)CC1	ALK L1196M	cell-free assay	1 µM	inhibition	19%
C#Cc1cnc(Nc2ccc(CO)cc2)nc1Nc1ccccc1C(=O)NC	ALK	enzyme activity, inhibitor, radiometric	1 µM	remaining activity	2.4%
COc1ccc2[nH]c3c4[nH]c5ccc(OC)cc5c4c4c(c3c2c1)C(=O)NC4=O	ALK L1196M	binding	1 µM	remaining binding	70%
C#Cc1cnc(Nc2ccc(CO)nc2)nc1Nc1ccccc1S(C)(=O)=NC#N (centres unmarked)	ALK	enzyme activity, inhibitor, radiometric	1 µM	remaining activity	18.9%
CC#CC(=O)N1CCC[C@H]1c1nc(-c2ccc(C(=O)Nc3ccccn3)cc2)c2c(N)nccn12	ALK C1156Y	enzyme activity, inhibitor	1 µM	inhibition	0%
C1=C/COCc2cc(ccc2OCCN2CCCC2)Nc2nccc(n2)-c2cccc(c2)COC/1	ALK C1156Y	binding	0.1 µM	remaining binding	97%
CN1CCN(C(=O)c2ccc(NC(=O)Nc3ccc(N(C)c4ccnc(Nc5ccc(CS(C)(=O)=O)cc5)n4)cc3)cc2)CC1	ALK L1196M	binding	1 µM	remaining binding	83%
COc1ccc2oc(-c3ccc4nc(N)oc4c3)c/c(=N\c3ccccc3NC(=O)CCN)c2c1	ALK	binding	1 µM	remaining binding	106%
CS(=O)(=NC#N)c1ccccc1Nc1nc(Nc2ccc(CO)nc2)ncc1Cl (centres unmarked)	ALK	enzyme activity, inhibitor, radiometric	1 µM	remaining activity	23.4%
Cc1ccc(NC(=O)c2ccnc(C(F)(F)F)c2)cc1-c1cc(OCCO)nc(N2CCOCC2)c1	ALK C1156Y	binding	1 µM	remaining binding	100%
C#Cc1cnc(Nc2ccnc(CO)c2)nc1Nc1ccccc1S(C)(=O)=NC#N (centres unmarked)	ALK	enzyme activity, inhibitor, radiometric	1 µM	remaining activity	27.6%
CCCCC(=O)Nc1ccc(-c2ccc3ncn(CCC)c(=O)c3c2)cn1	ALK C1156Y	binding, competition with immobilised ligand	0.5 µM	remaining binding	100%
